Laboratory results reported in ChEMBL document CHEMBL4513216, “Probing the Open Global Health Chemical Diversity Library for Multistage-Active Starting Points for Next-Generation Antimalarials” (ACS Infect Dis, 2020).

Assay: Toxicity liver stage against HepG2, at 10uM
Type: cell-based
Set-up: test concentration 10 uM, cell line HepG2-A16-CD81EGFP
Details: human, HepG2-A16-CD81EGFP cells; read-out: INHIBITION
Outline: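 Uninfected HepG2-A16-CD81EGFP cells, 3 × 10^3 per well, 1536-well, plated on prespotted compound at 10 μM final, parasite-free screening media added to match infected plates; puromycin 10 μM positive, DMSO 0.5% negative; run in parallel with 48 h PbLuc assay at 37 °C, 5% CO2; viability by CellTiter-Glo luminescence, normalized to controls.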

Compared with `CCOC(=O)c1sc(NC(=O)C(C)C)c(C#N)c1C`, `Cc1ccccc1CC(C)(C)NC(=O)COc1cccc(C(N)=O)c1` is higher in cytotoxicity at 10 µM: -15.9% for the first, 20.4% for the second.

First: NC(=O)C1CCN(C(=O)Cc2cnc(-c3c(Cl)cccc3Cl)s2)CC1
Second: CCc1cnc(CNC(=O)N2CCCC(C(=O)NC)C2)s1 (stereo unspecified)
The cytotoxicity at 10 µM of the first is lower: -2.23% for the first, 19.8% for the second.

First: COCCn1cc(CC(=O)Nc2c(C)nn(C)c2C)c2ccccc21
Second: COCc1nc2c(o1)CN(C(=O)NCc1ccccc1)C2
The cytotoxicity at 10 µM of the first is lower: 1.18% for the first, 10.6% for the second.

Going from `Cc1csc(NC(=O)Cn2nc(C)ccc2=O)n1` to `Cn1cc(NC(=O)Nc2cccc3cccnc23)ccc1=O`, the cytotoxicity at 10 µM falls from -5.7% to -9.22%.

Going from `O=C(NCCc1ccccc1)NCCN1CCC(c2cccs2)CC1` to `CC(CCc1ccccc1)N1CCC(C(=O)Nc2cnccn2)CC1` (stereo unspecified), the cytotoxicity at 10 µM rises from -4.16% to 13.2%.

First: CC(C)(CO)CNC(=O)c1ccnn1-c1ccc2ccccn12
Second: O=C(NCCCn1cccn1)c1nnc2ccccc2n1
The cytotoxicity at 10 µM of the first is higher: 15.8% for the first, 0.14% for the second.

First: COCCN1C(=O)C2(CCC(C(=O)Nc3ccccn3)CC2)N=C1C (stereo unspecified)
Second: O=C(NCCCn1nc2ccccn2c1=O)NCCC1CCC1
The cytotoxicity at 10 µM of the first is higher: 10.7% for the first, 5.47% for the second.

Going from `COc1cccc(CN2CCC3(CCN(c4ncc(C)cn4)C3)C2=O)c1` (stereo unspecified) to `COc1ccc(C2CCN(Cc3cscn3)CC2)cc1`, the cytotoxicity at 10 µM rises from -0.265% to -0.243%.

Going from `Cc1ccc(C(=O)N2CC[C@@H]3[C@H]2CCC(=O)N3CC2CC2)o1` to `Cc1ccc(C(=O)N2CCCC(N(C)C(=O)OC(C)(C)C)C2)o1` (stereo unspecified), the cytotoxicity at 10 µM falls from -0.419% to -54%.

Compared with `CN1C(=O)CC(c2cnn(C)c2)C12CCN(C(=O)c1ccc[nH]1)CC2` (stereo unspecified), `CN1CCN(C(=O)c2occc2CN2C(=O)Cc3ccccc32)CC1` is lower in cytotoxicity at 10 µM: 6.74% for the first, -1.89% for the second.

Compared with `c1cc(CNCC2Cn3nncc3CO2)cs1` (stereo unspecified), `CC(C)(C)c1ncc(CNCC2CN(C3CC3)CCO2)s1` (stereo unspecified) is lower in cytotoxicity at 10 µM: 6.13% for the first, 0.948% for the second.

Compared with `CC(=O)N1CC2(CCN(C(=O)N(C)C)CC2)c2cc(C)ccc21`, `CCC(CC)NC(=O)CN1CCN(C(=O)N(C)C)CC1` is lower in cytotoxicity at 10 µM: 7.7% for the first, -3.7% for the second.

First: Cc1noc2nc3c(c(C(=O)/N=c4\[nH]nc(C(C)C)s4)c12)CCC3
Second: CC(C)c1noc(C(C)S(=O)(=O)CC(=O)N2CCCC2)n1 (stereo unspecified)
The cytotoxicity at 10 µM of the first is lower: -6.53% for the first, 4.23% for the second.

Going from `CCN(CC)c1nc(C)cc(C(=O)Nc2cnn(CC)c2)n1` to `CCS(=O)(=O)N(C)CCCNC(=O)c1cc(Cl)cc2cccnc12`, the cytotoxicity at 10 µM rises from -16.4% to 15%.

Compared with `CCOCC(=O)N1CCC(C)(c2nccs2)CC1`, `CCC(CC)c1cc(CNC(=O)N2CCC[C@@H]2CO)on1` is lower in cytotoxicity at 10 µM: 7.64% for the first, -5.16% for the second.

Compared with `Cn1nc(C2CNCCO2)cc1CCOc1cccc(C(F)(F)F)c1` (stereo unspecified), `Cc1cc(N(Cc2cccnc2)C2CC2)n2nc(C(F)(F)F)nc2n1` is lower in cytotoxicity at 10 µM: -1.02% for the first, -1.95% for the second.

Compared with `Nc1nccc(C2CCCN2CCc2ccccc2)n1` (stereo unspecified), `O=C(C[S+]([O-])Cc1csc(C2CCCC2)n1)Nc1ccccc1` (stereo unspecified) is lower in cytotoxicity at 10 µM: 3.38% for the first, -42.3% for the second.

First: CS(=O)(=O)c1cc(C(=O)NS(=O)(=O)Cc2ccc(F)cc2)ccc1Cl
Second: CS(=O)(=O)Cc1ccc(C(=O)Nc2ccc3c(c2)C(=O)NC3)cc1
The cytotoxicity at 10 µM of the first is lower: -3.38% for the first, 10.8% for the second.

Going from `CN1CCN(c2ccc(F)cc2NC(=O)NCCn2ccnc2)CC1` to `NC(=O)CCC1CCCN(c2ccc3c(Cl)ccnc3c2F)C1` (stereo unspecified), the cytotoxicity at 10 µM rises from 1.69% to 29.6%.

Compared with `O=C(c1ccccc1F)N(CCCO)S(=O)(=O)c1cccs1`, `CC(NC(=O)NCc1cccnc1N(C)C)c1cccs1` (stereo unspecified) is lower in cytotoxicity at 10 µM: 4.95% for the first, 1.76% for the second.

Compared with `CC1CCN(S(=O)(=O)N2CCCN(CC3CCCO3)CC2)CC1` (stereo unspecified), `CCN1CCCCC1C(=O)N1CCC(OCCOC)CC1` (stereo unspecified) is lower in cytotoxicity at 10 µM: -5.15% for the first, -6.81% for the second.

First: CC(C)CC(N)C1=NC(=C2N=CN=N2)NO1 (stereo unspecified)
Second: CC(C)c1noc(CCNC(=O)N2CCSC(C(C)C)C2)n1 (stereo unspecified)
The cytotoxicity at 10 µM of the first is higher: 10.6% for the first, -2.65% for the second.

Compared with `NC(=O)CN1CCCN(C(=O)c2ccc(SC(F)F)cc2)CC1`, `N#Cc1ccc(CCC(=O)N2CCC(CN3CCOCC3)CC2)cc1` is higher in cytotoxicity at 10 µM: -6.08% for the first, -4.97% for the second.

Going from `CCCNC(=O)CN(C)C1CCN(c2ccc(Cl)cc2)CC1` to `CCSCCC(=O)NCCn1nc2ccccn2c1=O`, the cytotoxicity at 10 µM falls from 1.41% to -9.53%.

Compared with `CCn1nc2c(cc1=O)CN(c1nc3ccccc3s1)CC2`, `CC(C)c1ncc2c(n1)CN(Cc1cccc3c1OCCO3)CC2` is lower in cytotoxicity at 10 µM: 7.5% for the first, -4.34% for the second.

First: CN(Cc1cnn(C)c1)C(=O)CCS(=O)(=O)c1ccc2c(c1)OCCO2
Second: COCC1CCCN(CCCc2cccc(OC)c2)C1 (stereo unspecified)
The cytotoxicity at 10 µM of the first is lower: -17% for the first, 2.41% for the second.

First: FC(F)Oc1ccc(CN2CCOC3(CCOCC3)C2)cc1Cl
Second: CCc1nnc2n1CC(CNCC1CCCC1)CC2 (stereo unspecified)
The cytotoxicity at 10 µM of the first is lower: -6.58% for the first, -3.98% for the second.

Going from `CCc1sc(C(=O)NC2CC2)cc1C` to `CC(C)Sc1ccc(C(C)NC(=O)CNS(C)(=O)=O)cc1` (stereo unspecified), the cytotoxicity at 10 µM falls from 14.5% to 3.92%.
